Hits are enriched below; roughly 1.4% of the tested compounds scored in any of these assays.
CTSL1 counter = counter-screen for PFM18AAP inhibitors: inhibitors of F. hepatica cathepsin L1; hit rate 0.49% among 300,000; recombinant F. hepatica cathepsin L1, Z-Leu-Arg-MCA fluorescence; inhibition, % at 5.96 µM;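 active = inhibition above the mean of all tested compounds plus 3 SD, set per screening campaign, cut at about 17% in these data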
ZTA DNA inh = ZTA (EBV) inhibition in EBNA-1 counter-screen | P03206 | inhibition, % at 11 µM | ZTA-DNA binding, fluorescence polarization | hit rate 0.15% among 320,000; in the data active = inhibition above about 33%
Target sequence (P03206 whole entry, looked up): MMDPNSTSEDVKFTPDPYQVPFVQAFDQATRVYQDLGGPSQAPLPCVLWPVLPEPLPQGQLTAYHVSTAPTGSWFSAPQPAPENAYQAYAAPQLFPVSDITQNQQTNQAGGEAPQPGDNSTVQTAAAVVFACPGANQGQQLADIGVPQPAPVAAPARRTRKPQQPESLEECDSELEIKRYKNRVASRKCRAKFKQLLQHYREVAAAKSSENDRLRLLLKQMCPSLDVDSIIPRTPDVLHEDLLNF
EBNA-1 inh = blocks EBNA-1 binding to DNA; hit rate 0.34% among 300,000; AID 1950; inhibition, % at 14.8 µM; EBNA-1 DNA binding, fluorescence polarization; in the data active = inhibition above about 28%
HCV NS3 hel inh = inhibitors of Hepatitis C virus NS3 helicase. NS3 helicase DNA unwinding, Cy5 molecular beacon fluorescence. hit rate 0.56% among 290,000. AID 1800. inhibition, % at 10.9 µM;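 active = inhibition above the mean of all tested compounds plus 3 SD, set per campaign, cut at about 35% in these data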
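Test system: hepatitis C virus NS3 helicase domain fragment enzyme. Also added: annealed dual-labelled DNA beacon duplex, ATP-started. Timing: 60 min unwinding reaction at 25 °C after ATP addition. Technique: Cy5 fluorescence. Measure: % inhibition of unwinding.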
Zta DNA confirm = EBV ZTA DNA binding inhibition, confirmation. AID 2361. hit rate 30% among 320. shares compounds with ZTA DNA inh. Zta-ZRE DNA binding, fluorescence polarization. inhibition, % at 11.1 µM;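 active = mean inhibition across triplicate runs above the hit threshold derived for the original primary screen, cut at about 33% in these data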
EBNA1 counter = EBNA-1 DNA binding inhibition, counter-screen for ZTA | AID 2362 | shares compounds with ZTA DNA inh | inhibition, % at 14.8 µM | fluorescence polarization | 320 tested, under 10 active; call rule not given here
Of the large screens only hits and unclear results are named; the others gave an inactive call (follow-up assays come after a bar, where shown).

C=CCN1C(=O)C2(C(C(=O)c3ccc(C)o3)=C(O)C(=O)N2CCCN2CCOCC2)c2ccccc21 (centres undefined)	none
Cc1cc(C)cc(N(CC(=O)NC(C)(C)C)C(=O)CCC(=O)Nc2ccccn2)c1	none
CCOC(=O)C1CCN(C(=O)COC(=O)CN(C)S(=O)(=O)c2ccc(NC(C)=O)cc2)CC1	none
FC(F)(F)c1nnc(-c2ccccc2)nc1N1CCOCC1	none
CCOC(=O)N1CCC(NC(=O)C(CC(C)C)NC(=O)C2CCCCC2)CC1 (centres undefined)	none
CCCn1c(CN2CCN(C(=O)OCC)CC2)nc2c1c(=O)n(C)c(=O)n2C	none
Cc1ccc(NCC(=O)N/N=C\c2ccc([N+](=O)[O-])o2)cc1	none
O=C(NCc1ccc(Cl)cc1)C1CCN(S(=O)(=O)c2ccc(N3CCCC3=O)cc2)CC1	none
CCOc1cc(/C=C2/C(=O)ON=C2C)ccc1OCc1ccc(F)cc1	ZTA DNA inh 35 | Zta DNA confirm inactive | EBNA1 counter inactive
COc1ccc(CCNC(=O)C2c3ccccc3C(=O)N2CCC(C)C)cc1OC (centres undefined)	ZTA DNA inh 75 | Zta DNA confirm inactive | EBNA1 counter inactive
O=C(NCc1ccccc1CN1CCCC1)C1CCN(S(=O)(=O)c2ccc(F)c(F)c2)CC1	none (no result: CTSL1 counter, EBNA-1 inh, HCV NS3 hel inh)
N#Cc1c(N2CCCC2)nc(N)c2c(N)nc(N3CCCC3)cc12	CTSL1 counter 110, ZTA DNA inh 60 | Zta DNA confirm 55 | EBNA1 counter inactive
COCC1CCCCN1C(=O)c1ccc2nc(Cc3ccc(OC)c(OC)c3)oc2c1 (centres undefined)	ZTA DNA inh 35 | Zta DNA confirm inactive | EBNA1 counter inactive
Cn1nc(-c2ccc(Cl)cc2)nc2c(=O)n(C)c(=O)nc1-2	CTSL1 counter 113, ZTA DNA inh 49 | Zta DNA confirm 82 | EBNA1 counter inactive
Cc1nc2c(-c3ccc(F)cc3)cnn2c(N)c1-c1ccc(F)cc1	ZTA DNA inh 38 | Zta DNA confirm inactive | EBNA1 counter inactive
Nc1nc(Nc2ccccc2F)sc1C(=O)c1ccccc1	ZTA DNA inh 52 | Zta DNA confirm inactive | EBNA1 counter inactive
CC1(C)CC2(CCO1)OC(=O)CC2C(=O)Nc1c(Cl)cccc1Cl (centres undefined)	none
CC(C)(C)c1ccc(CS(=O)(=O)CC2(O)CCN(C(=O)c3cccc(C(F)(F)F)c3)CC2)cc1	none
CN(C)c1ccc(N/C=C/C(=O)c2ccco2)cc1	ZTA DNA inh 91 | Zta DNA confirm inactive | EBNA1 counter inactive
O=C(NCCC1=CCCCC1)c1ccc2c(=O)n3c(nc2c1)CCCCC3	none (no result: HCV NS3 hel inh)
O=C(O)c1nn(CCOc2ccc(Br)cc2)c(=O)c2ccccc12	none
COc1ccc(NC(=O)CSc2ccccc2)cn1	none
CN(C)c1ccc(N/C=C/C(=O)c2ccc(F)cc2)cc1	ZTA DNA inh 78 | Zta DNA confirm inactive | EBNA1 counter inactive
O=C1CNC(=S)N1c1nc(-c2ccccc2)cs1	none
CN1CCN(C(=O)C2=C[C@@H](c3ccccc3)C[C@@H](OCc3ccc(CO)cc3)O2)CC1	none
Nc1nc(N)c2cc(Sc3ccc4ccccc4c3)ccc2n1	ZTA DNA inh 34 | Zta DNA confirm inactive | EBNA1 counter inactive
Cc1ccc(NC(=O)c2cc(-c3ccco3)on2)cc1	none
O=C(Nc1ccccc1N1CCOCC1)c1cc(Cl)c2c(c1)OCO2	none (no result: CTSL1 counter, EBNA-1 inh, HCV NS3 hel inh)
O=C(CSc1ncnc2scc(-c3ccccc3)c12)N1CCN(Cc2ccc3c(c2)OCO3)CC1	ZTA DNA inh 59 | Zta DNA confirm 160 | EBNA1 counter 72
COc1cccc(-n2cc(C(=O)NC(C)C)c3ccccc3c2=O)c1	ZTA DNA inh 155 | Zta DNA confirm inactive | EBNA1 counter inactive
COc1ccc([N+](=O)[O-])cc1NCc1cccnc1	none
Cn1c2ccccc2c(=O)n2c(=O)c3ccccc3cc12	CTSL1 counter 107, ZTA DNA inh 43 | Zta DNA confirm 33 | EBNA1 counter inactive
Cc1ccc(N(CC(=O)NCc2ccccc2Cl)S(=O)(=O)c2c(C)noc2C)cc1	none
O=C(Nn1c(C2CCC2)nc2ccccc2c1=O)c1cccs1	ZTA DNA inh 34 | Zta DNA confirm inactive | EBNA1 counter inactive
O=C(O)CC(NC(=O)CCc1ccccc1)c1ccc(Cl)cc1 (centres undefined)	ZTA DNA inh 62 | Zta DNA confirm inactive | EBNA1 counter inactive
O=C(O)/C(=C\c1ccc2ccccc2c1)c1cccc2ccccc12	ZTA DNA inh 36 (no result: HCV NS3 hel inh) | Zta DNA confirm inactive | EBNA1 counter inactive
COc1ccc(C(=O)N(C)CCCC2CCCC2)cc1OC1CCN(C(C)C)CC1	ZTA DNA inh 34 | Zta DNA confirm inactive | EBNA1 counter inactive
Cc1ccc(NC(=O)/C(C#N)=C/c2cn(CC(=O)NCc3ccco3)c3ccccc23)cc1C	none
O=C(CN1C(=O)C2C3C=CC(C3)C2C1=O)Nc1ccc(F)cc1 (centres undefined)	none

High-throughput results: PubChem BioAssay, The Scripps Research Institute Molecular Screening Center
